# Assay results from article PMC5217177 (Journal of natural products, 2016).
# Entries after “also recorded” stand apart in the source; their conditions may differ.
# Tests used:
# [1] = system: Bacillus subtilis ATCC 6633; assay: MIC determination, broth dilution in 96-well plates; format: cell-based; details: LB medium, 28–37 °C, 16–48 h, OD600 read-out, max conc ~10 μg/mL
# Outline: (§1)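 Starter cultures were grown 16 h at 37 °C and 250 rpm, then diluted in medium to OD600 ~0.1. Test compound was serially diluted in DMSO, with DMSO alone as the negative control. Positive controls were kanamycin for the bacteria and amphotericin B for the yeast. Plates were shaken at 160 rpm during incubation. OD600 was normalized to vehicle wells, and the lowest inhibitory concentration was taken as the MIC.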
# [2] = system: Salmonella enterica ATCC 10708; assay: as above; format: cell-based; details: nutrient broth, 28–37 °C, 16–48 h, OD600 read-out, max conc ~10 μg/mL
# Outline: as §1
# [3] = system: Escherichia coli ATCC 12435; assay: as above; format: cell-based; details: LB medium, 28–37 °C, 16–48 h, OD600 read-out, max conc ~10 μg/mL
# Outline: as §1
# [4] = system: Saccharomyces cerevisiae ATCC 204508; assay: as above; format: cell-based; details: YAPD medium, 28–37 °C, 16–48 h, OD600 read-out, max conc ~10 μg/mL
# Outline: as §1
# [5] = system: S. aureus and B. subtilis; details: cited from earlier work
# [6] = Stability under acidic conditions; format: physicochemical; details: observed during HPLC purification with TFA; UV/Vis monitoring
# Gram-positive strains = assay: Antibacterial activity, comparisons across the tested strains; format: cell-based; details: from MIC of Table 3
# [7] = system: two human cancer cell lines; assay: Cytotoxicity, comparison across PC3 and A549; format: cell-based; details: PC3 and A549, 48 h
Substance,"MIC, B. subtilis [1] [µg/mL]","MIC, S. enterica [2] [µg/mL]","MIC, E. coli [3] [µg/mL]","MIC, S. cerevisae [4] [µg/mL]",antibacterial activity based on zones of inhibition [5],stability under acidic conditions [6],fold more potent than actinomycin Y3 (antibacterial) (Gram-positive strains) [fold],fold change in EC50 compared to actinomycin D (less potent) [7]
actinomycin Y3,>9.33,>9.33,>9.33,>9.33,,,,
actinomycin Y4,>9.32,>9.32,>9.32,>9.32,,,,
actinomycin Y5,,,,,modest antibacterial activity,,,
actinomycin Y6 [Compound 1],0.59,>9.46,>9.46,9.46,,not stable under acidic conditions; also recorded: unstable under acidic condition,≥ 9,278–355 fold
